Reference: paper PMC8724840 (Biomolecules & Therapeutics, 2021)
Read-outs that look alike come from different tables or passages of the source.

Key:
GPR41 = molecular target: T1, GPR41 (Homo sapiens, UniProt O14843); assay: cAMP assay in GPR41-expressing HEK293 cells; type: cell-based
T1 sequence (O14843 1-346): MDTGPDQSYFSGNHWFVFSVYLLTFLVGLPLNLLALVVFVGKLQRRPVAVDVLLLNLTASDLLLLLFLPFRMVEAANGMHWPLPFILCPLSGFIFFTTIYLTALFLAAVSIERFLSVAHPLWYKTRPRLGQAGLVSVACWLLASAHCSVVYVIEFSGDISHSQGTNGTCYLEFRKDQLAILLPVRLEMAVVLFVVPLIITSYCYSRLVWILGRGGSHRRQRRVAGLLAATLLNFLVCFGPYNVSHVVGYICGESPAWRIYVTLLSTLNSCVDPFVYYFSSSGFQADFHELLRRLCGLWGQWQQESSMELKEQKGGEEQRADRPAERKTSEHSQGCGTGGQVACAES

human GPR43 [1] = molecular target: T2, human GPR43 (Homo sapiens, UniProt O15552); assay: Ca2+ flux assay in HEK293-hGPR43 cells; type: cell-based
T2 sequence (O15552 1-330): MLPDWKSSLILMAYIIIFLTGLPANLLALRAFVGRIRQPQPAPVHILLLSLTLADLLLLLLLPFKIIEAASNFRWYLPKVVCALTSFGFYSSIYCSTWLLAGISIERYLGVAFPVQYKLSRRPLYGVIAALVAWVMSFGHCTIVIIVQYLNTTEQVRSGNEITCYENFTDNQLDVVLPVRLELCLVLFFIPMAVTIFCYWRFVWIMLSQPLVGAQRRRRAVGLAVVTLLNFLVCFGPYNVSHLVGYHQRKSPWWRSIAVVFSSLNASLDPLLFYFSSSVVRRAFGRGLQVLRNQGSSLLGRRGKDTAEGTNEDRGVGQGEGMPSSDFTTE
In short: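 HEK293 cells with cumate-inducible human GPR43, kept in DMEM/10% FBS/GlutaMAX/Pen-Strep/2 μg/mL puromycin at 37°C, 5% CO2. Seeded overnight, then loaded 2 h with Calcium 6 dye plus 2.5 mM probenecid. Fluorescence read (ex 485/em 525 nm) every 2.1 s for 50 s. Cells serum-starved. Run in duplicate or triplicate; mean ± SEM.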

GPR43 and β-arrestin 2 = molecular target: T3, GPR43 and β-arrestin 2 (Homo sapiens, UniProt O15552); assay: Nano-Glo live cell assay of interaction between GPR43 and β-arrestin 2; type: cell-based; details: for change of potency / slope in β-arrestin-2 NanoBiT assay on addition of acetate: co-treatment with fixed concentrations of acetate
T3 sequence (O15552 1-330): T2 sequence (O15552 1-330)

human GPR43 [2] = molecular target: T2, human GPR43; assay: GloSensor cAMP assay in HEK293-hGPR43 cells; type: cell-based
In short: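 pGloSensor-22F was transfected into cumate-inducible HEK293-hGPR43 cells, which were re-plated 24 h later for 16 h. Cells were equilibrated 2 h at 20°C in CO2-independent medium with 2% GloSensor cAMP reagent, then pre-read. Compound was added for 5 min, then 1 μM forskolin for 15 min, followed by a luminescence post-read. Signal is post/pre-read, normalised to 0.2% DMSO. Single-point acetate/propionate 10 mM, other agonists 10 μM. Triplicate.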

[3] = test system: NF-κB activity induced by TNF-α in GPR43-expressing cells; assay: NF-κB luciferase reporter assay in HEK293-hGPR43 cells; type: cell-based, human
In short: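 For the NF-κB reporter readout, HEK293-hGPR43 cells were transfected with an NF-κB-RE luciferase reporter (pGL4.32), incubated 24 h at 37°C, 5% CO2, and plated overnight. Compound pretreatment lasted 20 min, then 10 ng/mL human TNF-α was added for 6 h at 37°C. Luminescence was read 15 min after adding One-Glo reagent. Duplicate or triplicate.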

DSS-induced colitis = DSS-induced colitis mouse model; type: in vivo, mouse (female C57BL/6); details: 30 mg/kg p.o. daily, 2% DSS
In short: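 Female C57BL/6 mice, 5 weeks old, SPF, acclimated 1 week, given 2% DSS (36–50 kDa) in drinking water ad libitum, renewed every 3 days. Compound 30 mg/kg p.o. daily. Scored daily: weight loss 0–4, stool 0–3, hemoccult bleeding 0–3. DAI is their sum. Day 8: colon length measured. PFA-fixed paraffin swiss-rolls stained for MPO by IHC (ABC, hematoxylin). n=5 control, 10 others.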

Solubility in DMSO = type: physicochemical; details: at a concentration of 20 mM
[4] = Homo sapiens, 6 h, read-out: EC50 NF-κB

Compound	cAMP level in GPR41-expressing cells (GPR41; 10 μM)	cAMP level in GPR41-expressing cells (GPR41; 10 mM)	cAMP level in GPR43-expressing cells (human GPR43 [2]; 10 mM)	EC50 (human GPR43 [1]) [µM]	EC50 (GPR43 and β-arrestin 2) [µM]	agonist type in the β-arrestin assay (maximum efficacy vs acetate and PAAT) (GPR43 and β-arrestin 2)	change of potency / slope in β-arrestin-2 NanoBiT assay on addition of acetate (GPR43 and β-arrestin 2)	EC50 (human GPR43 [2]) [µM]	cAMP level in GPR43-expressing cells (human GPR43 [2]; 10 μM)	solubility in dimethyl sulfoxide (DMSO) (Solubility in DMSO)	EC50 [3, 4] [µM]	level of myeloperoxidase (MPO) staining in colon (DSS-induced colitis; day 8)	other results
CC1=C(C(=O)Nc2cc(Cl)ccc2Cl)C(c2ccco2)C2=C(CCCC2=O)N1 (stereo not shown) [AR420626]	exerted activity	–	–	–	–	–	–	–	–	–	–	–	–
CC(=O)[O-].[Na+] [Acetate, sodium acetate, reference compound]	–	decrease	decrease	–	–	–	–	–	–	–	–	–	EC50 (human GPR43 [1]; read-out: EC50 Ca^2+, HEK293-hGPR43): 57.7 µM; EC50 (GPR43 and β-arrestin 2; read-out: EC50 β-Arrestin 2, GPR43-SmBit / LgBit-βarr2, 25 min): 1440 µM; EC50 (human GPR43 [2]; read-out: EC50 cAMP, HEK293-hGPR43, forskolin 1 μM): 301 µM; EC50 (human GPR43 [2]; read-out: EC50 in the cAMP assay, HEK293-hGPR43): 300 µM; efficacy of inhibition of NF-κB luciferase reporter activity ([3]; 10 ng/mL TNF-α): half the efficacy; EC50 ([3]; read-out: EC50 NF-κB, 10 ng/mL TNF-α, 6 h): 77.4 µM
Cc1nc(N2CCCC(C)C2)c2[nH]c(N)c(S(=O)(=O)c3ccccc3)c2n1 (stereo not shown) [Compound 110, 2-methyl-4-(3-methylpiperidin-1-yl)-7-(phenylsulfonyl)-5H-pyrrolo[3,2-d]pyrimidine-6-amine]	no effects	–	–	2.41	1.61	partial agonists	stiffer slopes	18.7	significantly suppressed	completely soluble	3.41	reduced	colon length (DSS-induced colitis; day 8): significantly restored; daily activity index (DAI) (DSS-induced colitis; vs vehicle-treated mice): decrease; stool consistency score (DSS-induced colitis; vs vehicle-treated mice): decrease; potency in the cAMP assay (human GPR43 [2]; HEK293-hGPR43): micromolar potency; EC50 ([3]; Homo sapiens, read-out: EC50 NF-κB luciferase reporter): 3.4 µM

Continued, in another order:

cAMP level in GPR41-expressing cells (GPR41; 10 μM)	cAMP level in GPR41-expressing cells (GPR41; 10 mM)	cAMP level in GPR43-expressing cells (human GPR43 [2]; 10 mM)	EC50 (human GPR43 [1]) [µM]	EC50 (GPR43 and β-arrestin 2) [µM]	agonist type in the β-arrestin assay (maximum efficacy vs acetate and PAAT) (GPR43 and β-arrestin 2)	change of potency / slope in β-arrestin-2 NanoBiT assay on addition of acetate (GPR43 and β-arrestin 2)	EC50 (human GPR43 [2]) [µM]	cAMP level in GPR43-expressing cells (human GPR43 [2]; 10 μM)	solubility in dimethyl sulfoxide (DMSO) (Solubility in DMSO)	EC50 [3, 4] [µM]	Compound	level of myeloperoxidase (MPO) staining in colon (DSS-induced colitis; day 8)	other results
no effects	–	–	0.019	0.018	partial agonists	stiffer slopes	0.016	significantly suppressed	completely soluble	0.019	Cc1nc(N2C[C@@H](C)O[C@@H](C)C2)c2[nH]c(N)c(S(=O)(=O)c3ccccc3F)c2n1 [Compound 187, 4-[(2R,6S)-2,6-dimethylmorpholin-4-yl]-7-(2-fluorobenzenesulfonyl)-2-methyl-5H-pyrrolo[3,2-d]pyrimidin-6-amine]	reduced	potency and efficacy in the calcium assay (human GPR43 [1]; HEK293-hGPR43): highest potency and efficacy
–	decrease	decrease	–	–	–	–	–	–	–	–	CCC(=O)O [propionate, reference compound]	–	–
